From ChEMBL document CHEMBL4261499, “Chiral disubstituted piperidinyl ureas: a class of dual diacylglycerol lipase-α and ABHD6 inhibitors” (Medchemcomm, 2017)
pIC50: −log10 of the molar value.

Tests used:
[1] = target: T1, Diacylglycerol lipase-alpha (Homo sapiens, UniProt Q9Y4D2); test: Inhibition of recombinant human DAGLalpha expressed in HEK293 cells using PNP-butyrate as substrate pretreated for 20 to 30 mins followed by substrate addition measured every 60 secs for 20 mins by colorimetric method; type: cell-based
T1 sequence (Q9Y4D2 whole entry): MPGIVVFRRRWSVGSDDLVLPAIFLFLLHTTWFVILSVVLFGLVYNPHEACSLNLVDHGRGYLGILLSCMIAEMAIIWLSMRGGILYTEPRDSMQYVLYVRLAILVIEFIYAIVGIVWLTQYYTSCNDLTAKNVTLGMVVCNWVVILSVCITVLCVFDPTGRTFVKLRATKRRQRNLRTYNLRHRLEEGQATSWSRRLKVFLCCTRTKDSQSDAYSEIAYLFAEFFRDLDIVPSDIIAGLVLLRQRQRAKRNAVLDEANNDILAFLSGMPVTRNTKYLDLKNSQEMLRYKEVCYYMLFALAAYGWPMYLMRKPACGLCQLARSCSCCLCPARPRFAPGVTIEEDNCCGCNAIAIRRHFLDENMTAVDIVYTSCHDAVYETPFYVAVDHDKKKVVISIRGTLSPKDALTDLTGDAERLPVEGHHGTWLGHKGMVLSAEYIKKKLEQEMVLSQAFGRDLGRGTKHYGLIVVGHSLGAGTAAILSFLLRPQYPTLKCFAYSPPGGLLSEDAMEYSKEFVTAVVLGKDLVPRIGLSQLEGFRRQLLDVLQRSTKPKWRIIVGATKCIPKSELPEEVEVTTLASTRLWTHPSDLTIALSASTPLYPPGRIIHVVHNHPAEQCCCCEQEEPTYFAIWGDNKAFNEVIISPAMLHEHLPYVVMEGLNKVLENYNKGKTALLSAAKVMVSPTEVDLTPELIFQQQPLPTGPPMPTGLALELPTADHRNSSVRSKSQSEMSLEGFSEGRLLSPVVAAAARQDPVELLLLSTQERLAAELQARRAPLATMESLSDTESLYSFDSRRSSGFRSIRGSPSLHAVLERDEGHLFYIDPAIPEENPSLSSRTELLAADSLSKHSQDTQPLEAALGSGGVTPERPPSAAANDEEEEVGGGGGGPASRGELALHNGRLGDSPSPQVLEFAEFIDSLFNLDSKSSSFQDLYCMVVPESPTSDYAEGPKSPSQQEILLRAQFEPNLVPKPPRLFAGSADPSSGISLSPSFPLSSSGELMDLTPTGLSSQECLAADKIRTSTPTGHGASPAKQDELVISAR
In short: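 Membrane fraction from HEK293T cells transiently transfected with human DAGLα (PEI transfection, harvested at 72 h). Membranes used at 0.05 μg μL-1 final protein in 50 mM HEPES pH 7.2. Colorimetric readout of para-nitrophenylbutyrate hydrolysis. pIC50 ± SEM.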

[2] = target: T2, Monoacylglycerol lipase ABHD6 (Homo sapiens, UniProt Q9BV23); test: Inhibition of recombinant human ABHD6 expressed in HEK293 cells by AmplifuTM red dye based fluorescence assay; type: cell-based
T2 sequence (Q9BV23 whole entry): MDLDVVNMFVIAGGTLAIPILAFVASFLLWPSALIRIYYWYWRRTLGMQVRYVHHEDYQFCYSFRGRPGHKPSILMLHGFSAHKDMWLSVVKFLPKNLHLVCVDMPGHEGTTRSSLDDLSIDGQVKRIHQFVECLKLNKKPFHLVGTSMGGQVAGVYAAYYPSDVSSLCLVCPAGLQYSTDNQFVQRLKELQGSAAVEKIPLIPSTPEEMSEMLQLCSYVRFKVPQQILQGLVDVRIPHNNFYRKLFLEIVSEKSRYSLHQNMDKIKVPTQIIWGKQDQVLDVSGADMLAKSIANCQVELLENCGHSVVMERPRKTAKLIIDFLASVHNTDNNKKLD
In short: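 Membranes from transiently transfected HEK293T cells expressing human ABHD6, 40 μg mL-1 final protein. Real-time coupled fluorescence assay with natural substrate 2-AG (25 μM). Glycerol released is detected via glycerol kinase, glycerol-3-phosphate oxidase and HRP (0.2 U mL-1 each), 0.125 mM ATP and 10 μM Amplifu Red. Assay contains 5% DMSO and 0.5% acetonitrile. pIC50 ± SEM.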

[3] = target: T3, Monoacylglycerol lipase ABHD6 (Mus musculus) (UniProt Q8R2Y0); test: Inhibition of MB064 labelling of ABHD6 in mouse brain homogenates at 10 uM pretreated for 30 mins followed by MB064 addition and measured after 20 mins by activity based protein profiling assay relative to control; type: tissue-based
T3 sequence (whole entry): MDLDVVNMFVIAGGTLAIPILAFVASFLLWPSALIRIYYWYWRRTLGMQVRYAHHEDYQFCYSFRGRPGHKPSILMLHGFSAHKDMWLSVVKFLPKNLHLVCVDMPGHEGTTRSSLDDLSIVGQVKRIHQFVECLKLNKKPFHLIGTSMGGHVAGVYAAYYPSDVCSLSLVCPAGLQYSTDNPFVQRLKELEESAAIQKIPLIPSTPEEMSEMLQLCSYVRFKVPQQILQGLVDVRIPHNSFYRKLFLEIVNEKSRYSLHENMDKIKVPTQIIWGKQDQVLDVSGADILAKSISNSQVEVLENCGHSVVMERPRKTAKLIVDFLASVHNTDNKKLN
In short: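 Mouse brain membrane proteome preincubated 30 min with inhibitor (10 μM), then labelled with MB064 probe (0.25 μM, 20 min). Readout by gel-based competitive ABPP. Band intensities corrected for protein loading per lane from Coomassie staining. Means ± SEM, n = 3.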

| pIC50 [1] | pIC50 [2] | inhibition [3] | Structure (SMILES) |
| --- | --- | --- | --- |
| 7.80 | 7.50 | 93% | O=C(N1CCC=C[C@@H]1COCc1ccccc1)n1cc(-c2ccc([N+](=O)[O-])cc2)nn1 |
| 7.60 | 8.20 | 86% | O=C(N1CCC=C[C@@H]1COCc1ccccc1)n1cc(-c2ccc(Oc3ccccc3)cc2)nn1 |
| 7.80 | 7.80 | 94% | O=C(N1CCC=C[C@@H]1COCc1ccccc1)n1cc(-c2ccc(Br)cc2)nn1 |
| 7.10 | 8.50 | 96% | O=C(N1CCCC[C@@H]1COCc1ccccc1)n1cc(-c2ccc(-c3ccccc3)cc2)nn1 |
| 6.80 | 6.80 | 89% | O=C(N1CCC=C[C@@H]1COCc1ccccc1)n1cc(-c2ccccc2)nn1 |
| 7.60 | 7.90 | 96% | O=C(N1CCC=C[C@@H]1COCc1ccccc1)n1cc(-c2ccc(-c3ccccc3)cc2)nn1 |
| 7.50 | 8.00 | 95% | O=C(N1C[C@@H](O)C=C[C@@H]1COCc1ccccc1)n1cc(-c2ccc(-c3ccccc3)cc2)nn1 |
